Fewer inactive variants are shown than the library holds.
B1: tRNA (parent)
chain: GUUCCGUUGGCGUAAUGGUAACGCGUCUCCCUCCUAAGGAGAAGACUGCGGGUUCGAGUCCCGUACGGAACG

Variants of: B1
Assay: yeast fitness relative to wild type (ratio to wild type); higher = fitter; tRNA-Arg(CCU), competitive growth, 37 C, YPD
Method in brief: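 Amplicons of the tRNA-Arg(CCU) gene were sequenced, 100-nucleotide paired-end, from the start population and from each end population of a pooled yeast competition. The competition, in six parallel replicates, lasted 24 hours in YPD at 37°C. Fitness relative to wild type was calculated from changes in genotype frequencies. Genotypes had to have ≥ 100 starting reads, and estimates < 0.5 were set to 0.5.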

| Variant | yeast fitness |
| --- | --- |
| GUUCCGUUGGUGUAAUGGUAUCGCGUCUCCCUCCUAAGGAGAAGACUGCGGGUUAGAGUCCCGUACGGAACG [C11U A21U C55A] | 0.632 |
| GUUUGGUUGGCGUAAUGGUAACGCGUCUGCGUCCUACGGAGAAGACUGCGGGUUCGAGUCCCGUAAGGAACG [C4U C5G C29G C31G A37C C66A] | 0.66 |
| GUUCCGUUGGUGUAAUGGUUACGUGUCUACCUCCUAAGGAGAAGACUGCGGGUUCGAGACCCGUACCGCACG [C11U A20U C24U C29A U59A G67C A69C] | ≤ 0.5 |
| GUUACGCUGGCGUAAUGGUAACGCGUCUCCCUCCUAAGGAAAAGACUGAGGGUCCGAGUCCCGUACGGAACG [C4A U7C G41A C49A U54C] | ≤ 0.5 |
| GUUCCGUUCGCGCAAUGGUAACGCGUAUCCCUCCUAAGGAGAAGACUGCGGGUACGAGUUCCGUACGGAACG [G9C U13C C27A U54A C60U] | ≤ 0.5 |
| GUUCCGUUGGCGUAAUGGUAAUGCGUCUCACUCUUAACGAGAAGACUGCGGGUUCGAGUCCCGUACGGAACG [C22U C30A C34U G38C] | ≤ 0.5 |
| GUUCCGUUGACGUAAUGGUAACGCGUUUCCCUCCUAAGGAGAAGACUGCGGGUUCGAGUCCCGUACCGAACG [G10A C27U G67C] | 0.627 |
| GUUCCGUUCGCGUAAUGGUAACGCGUCUUCCUCCUAAGGAGAAGACUGAGGGUUCGAGUCUCGUACGGAACG [G9C C29U C49A C61U] | ≤ 0.5 |
| GUUCCGUUGGCGUAAUGGAAACGGGUUUCACUCCUGAGGAGAAGACUGCGGCUUCGAGUCCCGUACGGAACG [U19A C24G C27U C30A A36G G52C] | ≤ 0.5 |
| GUUCCGUUGACGUAAUGGUAACGCGACUCCCUCCUAAGGAGAAGACUGCGGGUUCGAGUCCUGUACGGAACG [G10A U26A C62U] | 0.529 |
| GAUCCGUGGGCGUAAUGGUAAUGCGUCUCCCCGCUAAAGAGAAGACUGCGGGUUCGAGUCCCGUACGGAACG [U2A U8G C22U U32C C33G G38A] | ≤ 0.5 |
| GUUCCGUUGGCGUGAUGGUAACGCGUCUCCCUCCUAAGGAGAAGACUGCGGGUUCGAAUCCCGUACGGAACG [A14G G58A] | 0.836 |
| GUACCGGUGGCGUUAUGGUAACGCAUCUCCCUCCUAAGGACAAGAUUGCGGGUUCGAGCCACGUACGGAACG [U3A U7G A14U G25A G41C C46U U59C C61A] | ≤ 0.5 |
| GUUCCAUUGGCGUAAUGAUAAUGCGUCUCCCUCCUAAGGAGAAGACUGCGGGUUCGAGUCCCGUACGGAACG [G6A G18A C22U] | 0.6 |
| GUUCCGUUGGCGUAGUGGUAGCGCGUCUCCCUCCUAAGAAGAAGACUGCGGGUUCGAGUCCCGUACGGAACG [A15G A21G G39A] | 0.649 |
| GUUACGUUGGCGUAAAGGUAACGCGUCUCGUUCCUAAGGAGAAGACUGCGGGUUCGAGUCCCGUACGGAACG [C4A U16A C30G C31U] | ≤ 0.5 |
| GUUACGUUGGCGUAAUGGUAGCGCGUCUCCCUCCUAAGGAGAAGACUGCGGGUUCGAGUGCCGUACAGAACG [C4A A21G C60G G67A] | ≤ 0.5 |
| GUUCCGUUGGCGUAAUGGUAACGCGUCUUCCUCCUAAGGAGAAGCCUGCGGGUUCGGGUCCCGUUCGGAACG [C29U A45C A57G A65U] | ≤ 0.5 |
| GUUCGGUUGGCGUAAUGGUAACGCGUCUCCCUCCUAAGGAGAAGACUGCGAGUUCGAGUCCCGUACGGUACG [C5G G51A A69U] | 0.528 |

| Variant | yeast fitness |
| --- | --- |
| GUUCUGUUGGCGUAAUGGUAACGUGUCUCCCUCCUAAGGCGAAGACUGCGGGUUCGAGUCCCGUACGGAACG [C5U C24U A40C] | 0.634 |
| GUUCCGUUGGGGUACUGGUAACGCGUCUCCCUCCUAAGGAGAAGAGUGCGGGUUCGAGACCCGUACGGAACG [C11G A15C C46G U59A] | ≤ 0.5 |
| GUUCCGUUGGCGUAAUGGUAACGCGUCUCCCUCCUAAGGAGAAGACUGCGGGUUCGAGUCGCGUACGGUACG [C61G A69U] | 0.635 |
| GUUCCGUUGGCGUAAUGGUAACCCGUCUCCCUCCUAAGGAGCCGACUGCGGGUUCGAGUCCCGUACGGAACG [G23C A42C A43C] | 0.575 |
| GUUCCGUUGGCGUAAUGGUAACGCGUAUCCCUCCUAAGGAGAAGACUGCGGGUUCGAGCCCCGUACGGUACG [C27A U59C A69U] | 0.713 |
| GUCCCGUUGGCGUAAUGGUAACGCGUCUCCUUCCUAAGGAGGAGACUGCGGGUACGAGUCCCGUACGGAACG [U3C C31U A42G U54A] | ≤ 0.5 |
| GUUCCGUUGGCGUCACGGUAACGCGUCUCCCUCCUAAGGAGAAGACUGCGCGUUCGAAUCCCGUACGGAACG [A14C U16C G51C G58A] | 0.528 |
| GUUCCGUUGGCGUAAUGGUAACGCGUCUCCCUCUUAAGGAGGAGACUGCGGGUUCGAGUCCCGUCCGGAACG [C34U A42G A65C] | 0.57 |
| GAUCCGUUGGCGUCAUGGUAACGCGUCUCCCUCAUAAGGAGAAGACUGUGGGUUUGAGUCCCGUACGGCACG [U2A A14C C34A C49U C55U A69C] | ≤ 0.5 |
| GCUCCGUUGGCGUAAUGGUAACGCGUCUCCCUCCUAAGGAGACGACUGCGGGUUCGAGUCCCGUACGGAACG [U2C A43C] | 0.874 |
| GUUCCGUUGGCGUAAUGGUAAUGCGUCACCCUCCUAAGGAGAAGACUGCGGGUUGGCGUCCCGUACGGAACG [C22U U28A C55G A57C] | ≤ 0.5 |
| GUCCCGUUGGCGUAAUGGUAACGCGUCUCCCUCCUGAGCAGAAGACUGCGGGUUUGAGUCCCGUAUGGAACG [U3C A36G G39C C55U C66U] | ≤ 0.5 |
| GUUUCGUUGGAGUAAUGGUAACGCGUCUCCCUCCUACGGAGAAGACUGCGGGUUCGAGUCCCGUACCGAACG [C4U C11A A37C G67C] | ≤ 0.5 |
| GUUCUGUUGGCGUAACGGUAACGCGUCUCCCUCCUAAGGAGAAGACUGCGGGUUCGAGGCCCGUACGGAACG [C5U U16C U59G] | ≤ 0.5 |
| GUUCCGUUGGCGUAAUGGUAACGCGUCUACCUCCUAAGGAGAAGAAUGAGGGUUCGAGUCCCGUACGGAACG [C29A C46A C49A] | ≤ 0.5 |
| GUUCCAUUGGCGUAAUGGUAACGCGUCUCCCUCCUAAGGAGAAGACUGAGGGUUCGAGUCCCAUACGGAACG [G6A C49A G63A] | ≤ 0.5 |
| GUUCCGUUGGCGUAGUAGUAACGCGUCUCCCUUCUAAGGAGAAGACUGCGGGUUCGAGUCCCGUACGGAACG [A15G G17A C33U] | ≤ 0.5 |
| GUUCUGUUGGCGUAAUGGUAACACGUCUCCCUCCUAAGGAGAAGACUGCGGGUCCGAGUCCCGUACGGAACG [C5U G23A U54C] | ≤ 0.5 |
| GUUCCGCUGGCGAAAUGGUAACGUGUCUCCCUCCUAAGGAGAAGACUGCUAGUUCGAGACCCGUCCGGAACG [U7C U13A C24U G50U G51A U59A A65C] | ≤ 0.5 |
